Experimental data from ChEMBL document CHEMBL4145650, “Napabucasin and Related Heterocycle-Fused Naphthoquinones as STAT3 Inhibitors with Antiproliferative Activity against Cancer Cells” (J Nat Prod, 2018).
The source made the active and inactive calls. The calls are words filed in the database; no cut-off is given here.

Key:
[1] = test system: MDA-MB-231; assay: Cell cycle arrest in human MDA-MB-231 cells assessed as accumulation at G2 phase at 3 uM measured after 24 hrs by propidium iodide staining based flow cytometry (reference value: 23%); format: functional
[2] = test system: MDA-MB-231; assay: Cell cycle arrest in human MDA-MB-231 cells assessed as accumulation at sub-G0 phase at 30 uM measured after 24 hrs by propidium iodide staining based flow cytometry (reference value: 3%); format: functional
[3] = test system: MDA-MB-231; assay: Cell cycle arrest in human MDA-MB-231 cells assessed as accumulation at G1 phase at 3 uM measured after 24 hrs by propidium iodide staining based flow cytometry (reference value: 62%); format: functional
[4] = test system: MDA-MB-231; assay: Induction of apoptosis in human MDA-MB-231 cells assessed as early apoptotic cells at 10 umol/L measured after 8 hrs by annexin-V-FITC/7-AAD staining based flow cytometric analysis relative to control; format: functional
[5] = test system: K562; assay: Induction of superoxide generation in human K562 cells at 5 umol/L measured after 24 hrs by DHE staining based flow cytometry; format: functional, cell-based
Summary of the method: (§1)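 Cells were treated with compound at 5 μmol/L or DMSO for 24 h, with or without dicoumarol preincubation (5 μmol/L, 30 min), then stained with DHE for 30 min. 2-OH-DHE fluorescence was read by flow cytometry and expressed relative to vehicle control. At least three independent measurements.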

[6] = test system: MDA-MB-231; assay: Cell cycle arrest in human MDA-MB-231 cells assessed as accumulation at S phase at 1 uM measured after 24 hrs by propidium iodide staining based flow cytometry (reference value: 12%); format: functional
[7] = test system: MDA-MB-231; assay: Induction of apoptosis in human MDA-MB-231 cells assessed as early apoptotic cells at 10 umol/L measured after 6 hrs by annexin-V-FITC/7-AAD staining based flow cytometric analysis relative to control; format: functional
[8] = test system: MDA-MB-231; assay: Induction of superoxide generation in human MDA-MB-231 cells at 5 umol/L measured after 24 hrs in presence of NQO1 inhibitor dicoumarol by DHE staining based flow cytometry; format: functional, cell-based; summary of the method: as §1
[9] = test system: MDA-MB-231; assay: Induction of apoptosis in human MDA-MB-231 cells assessed as viable cells at 10 umol/L measured after 4 hrs by annexin-V-FITC/7-AAD staining based flow cytometric analysis (reference value: 97 to 98%); format: functional; conditions: MDA-MB-231, 4 h, read-out: Activity
[10] = test system: MDA-MB-231; assay: Cell cycle arrest in human MDA-MB-231 cells assessed as accumulation at G1 phase at 10 uM measured after 24 hrs by propidium iodide staining based flow cytometry (reference value: 62%); format: functional
[11] = test system: MDA-MB-231; assay: Antiproliferative activity against human MDA-MB-231 cells measured after 48 hrs by MTT assay; format: functional, cell-based; conditions: MDA-MB-231, 48 h
Summary of the method: (§2)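 Cells kept in 10% FBS medium with penicillin/streptomycin/L-glutamine at 37 °C, 5% CO2 (MDA-MB-231 in DMEM, K562 in RPMI 1640). Viability read by MTT reduction to formazan after 48 h of exposure. IC50 obtained by nonlinear regression against vehicle control, given as mean ±SD of three independent experiments (n = 2 where footnoted).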

[12] = test system: MDA-MB-231; assay: Induction of apoptosis in human MDA-MB-231 cells assessed as early apoptotic cells at 10 umol/L measured after 24 hrs by annexin-V-FITC/7-AAD staining based flow cytometric analysis relative to control; format: functional
[13] = test system: MDA-MB-231; assay: Cell cycle arrest in human MDA-MB-231 cells assessed as accumulation at G2 phase at 1 uM measured after 24 hrs by propidium iodide staining based flow cytometry (reference value: 23%); format: functional
[14] = test system: MDA-MB-231; assay: Induction of apoptosis in human MDA-MB-231 cells assessed as late apoptotic cells at 10 umol/L measured after 24 hrs by annexin-V-FITC/7-AAD staining based flow cytometric analysis relative to control; format: functional
[15] = test system: MDA-MB-231; assay: Cell cycle arrest in human MDA-MB-231 cells assessed as accumulation at sub-G0 phase at 3 uM measured after 24 hrs by propidium iodide staining based flow cytometry (reference value: 3%); format: functional
[16] = test system: MDA-MB-231; assay: Induction of apoptosis in human MDA-MB-231 cells assessed as late apoptotic cells at 10 umol/L measured after 6 hrs by annexin-V-FITC/7-AAD staining based flow cytometric analysis relative to control; format: functional
[17] = test system: MDA-MB-231; assay: Cell cycle arrest in human MDA-MB-231 cells assessed as accumulation at S phase at 3 uM measured after 24 hrs by propidium iodide staining based flow cytometry (reference value: 12%); format: functional
[18] = test system: MDA-MB-231; assay: Cell cycle arrest in human MDA-MB-231 cells assessed as accumulation at sub-G0 phase at 10 uM measured after 24 hrs by propidium iodide staining based flow cytometry (reference value: 3%); format: functional
[19] = test system: MDA-MB-231; assay: Induction of apoptosis in human MDA-MB-231 cells assessed as viable cells at 10 umol/L measured after 2 hrs by annexin-V-FITC/7-AAD staining based flow cytometric analysis (reference value: 97 to 98%); format: functional; conditions: MDA-MB-231, 2 h, read-out: Activity
[20] = test system: K562; assay: Antiproliferative activity against human K562 cells measured after 48 hrs by MTT assay; format: functional, cell-based; conditions: K562, 48 h; summary of the method: as §2
[21] = test system: MDA-MB-231; assay: Induction of apoptosis in human MDA-MB-231 cells assessed as late apoptotic cells at 10 umol/L measured after 8 hrs by annexin-V-FITC/7-AAD staining based flow cytometric analysis relative to control; format: functional
[22] = test system: MDA-MB-231; assay: Cell cycle arrest in human MDA-MB-231 cells assessed as accumulation at G2 phase at 10 uM measured after 24 hrs by propidium iodide staining based flow cytometry (reference value: 23%); format: functional
[23] = test system: MDA-MB-231; assay: Cell cycle arrest in human MDA-MB-231 cells assessed as accumulation at G1 phase at 30 uM measured after 24 hrs by propidium iodide staining based flow cytometry (reference value: 62%); format: functional
[24] = test system: MDA-MB-231; assay: Induction of apoptosis in human MDA-MB-231 cells assessed as viable cells at 10 umol/L measured after 8 hrs by annexin-V-FITC/7-AAD staining based flow cytometric analysis (reference value: 97 to 98%); format: functional; conditions: MDA-MB-231, 8 h, read-out: Activity
[25] = test system: MDA-MB-231; assay: Cell cycle arrest in human MDA-MB-231 cells assessed as accumulation at S phase at 10 uM measured after 24 hrs by propidium iodide staining based flow cytometry (reference value: 12%); format: functional
[26] = test system: MDA-MB-231; assay: Cell cycle arrest in human MDA-MB-231 cells assessed as accumulation at S phase at 30 uM measured after 24 hrs by propidium iodide staining based flow cytometry (reference value: 12%); format: functional
[27] = test system: MDA-MB-231; assay: Induction of superoxide generation in human MDA-MB-231 cells at 5 umol/L measured after 24 hrs by DHE staining based flow cytometry; format: functional, cell-based; summary of the method: as §1
[28] = test system: MDA-MB-231; assay: Cell cycle arrest in human MDA-MB-231 cells assessed as accumulation at sub-G0 phase at 1 uM measured after 24 hrs by propidium iodide staining based flow cytometry (reference value: 3%); format: functional
[29] = test system: MDA-MB-231; assay: Induction of apoptosis in human MDA-MB-231 cells assessed as viable cells at 10 umol/L measured after 6 hrs by annexin-V-FITC/7-AAD staining based flow cytometric analysis (reference value: 97 to 98%); format: functional; conditions: MDA-MB-231, 6 h, read-out: Activity
[30] = test system: MDA-MB-231; assay: Induction of apoptosis in human MDA-MB-231 cells assessed as viable cells at 10 umol/L measured after 24 hrs by annexin-V-FITC/7-AAD staining based flow cytometric analysis (reference value: 97 to 98%); format: functional; conditions: MDA-MB-231, 24 h, read-out: Activity
[31] = test system: K562; assay: Induction of superoxide generation in human K562 cells at 5 umol/L measured after 24 hrs in presence of NQO1 inhibitor dicoumarol by DHE staining based flow cytometry; format: functional, cell-based; summary of the method: as §1
[32] = test system: MDA-MB-231; assay: Cell cycle arrest in human MDA-MB-231 cells assessed as accumulation at G1 phase at 1 uM measured after 24 hrs by propidium iodide staining based flow cytometry (reference value: 62%); format: functional
[33] = test system: MDA-MB-231; assay: Cell cycle arrest in human MDA-MB-231 cells assessed as accumulation at G2 phase at 30 uM measured after 24 hrs by propidium iodide staining based flow cytometry (reference value: 23%); format: functional

In the case of CC1(C)CCC2=C(O1)c1ccccc1C(=O)C2=O [LAPACHONE], the Activity [1] is reported as 21%, the Activity [2] is reported as 3% and the Activity [3] is reported as 63%. The Activity [4] was 7%, the Activity [5] was “inactive” and the Activity [6] was 14%. The Activity [7] was 4%, the Activity [8] was “inactive” and the viability at 10 µM [9] was 93%. For the same compound, the Activity [10] was 53%, the IC50 [11] was 4.3 µM and the Activity [12] was 15%. The Activity [13] was 20%, the Activity [14] was 48% and the Activity [15] was 3%. For the same compound, the Activity [16] was 7%, the Activity [17] was 14% and the Activity [18] was 3%. It also gave a viability at 10 µM [19] of 97%, an IC50 [20] of 1.6 µM and an Activity [21] of 8%. For the same compound, the Activity [22] was 27%, the Activity [23] was 57% and the viability at 10 µM [24] was 86%. For the same compound, the Activity [25] was 18%, the Activity [26] was 16% and the Activity [27] was “inactive”. The Activity [28] was 4%, the viability at 10 µM [29] was 90% and the viability at 10 µM [30] was 38%. The Activity [31] was “inactive”, the Activity [32] was 62% and the Activity [33] was 24%.

CC(C)=CCC1=C(O)C(=O)c2ccccc2C1=O [LAPACHOL] gave an IC50 [11] greater than 10 µM and an IC50 [20] greater than 10 µM.

In the case of O=C1c2ccccc2C(=O)c2occc21, the IC50 [11] is reported as greater than 10 µM and the IC50 [20] is reported as 5.2 µM.
